# Laboratory results published in ChEMBL document CHEMBL1148711, “Naphthalen-1-yl-(4-pentyloxynaphthalen-1-yl)methanone: a potent, orally bioavailable human CB1/CB2 dual agonist with antihyperalgesic properties and restricted central nervous system penetration” (J Med Chem, 2007).
# What was measured:
# Cannabinoid receptor 1 [1] = target: Cannabinoid receptor 1 (Homo sapiens, UniProt P21554); experiment: Displacement of [3H]CP-55940 from human CB1 receptor expressed in HEK293 cells; assay type: cell-based
# Chain of Cannabinoid receptor 1 (Homo sapiens, UniProt P21554) (P21554 whole entry): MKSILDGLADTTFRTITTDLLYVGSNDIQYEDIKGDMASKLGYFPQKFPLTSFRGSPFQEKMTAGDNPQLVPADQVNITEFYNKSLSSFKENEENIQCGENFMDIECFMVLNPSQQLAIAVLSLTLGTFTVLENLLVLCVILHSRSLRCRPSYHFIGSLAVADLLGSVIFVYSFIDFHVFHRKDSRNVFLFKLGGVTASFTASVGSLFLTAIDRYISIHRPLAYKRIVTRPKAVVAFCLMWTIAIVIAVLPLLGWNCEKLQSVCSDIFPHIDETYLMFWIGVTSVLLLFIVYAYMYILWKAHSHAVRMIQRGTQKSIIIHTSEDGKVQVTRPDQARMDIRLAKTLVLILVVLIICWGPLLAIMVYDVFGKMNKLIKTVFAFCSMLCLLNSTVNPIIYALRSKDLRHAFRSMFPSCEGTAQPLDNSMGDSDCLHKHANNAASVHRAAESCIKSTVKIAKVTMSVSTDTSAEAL
# Cannabinoid receptor 2 [2] = target: T1, Cannabinoid receptor 2 (Homo sapiens, UniProt P34972); experiment: Displacement of [3H]CP-55940 human CB2 receptor expressed in CHOK1 cells; assay type: cell-based, CHO-K1
# T1 sequence (P34972 whole entry): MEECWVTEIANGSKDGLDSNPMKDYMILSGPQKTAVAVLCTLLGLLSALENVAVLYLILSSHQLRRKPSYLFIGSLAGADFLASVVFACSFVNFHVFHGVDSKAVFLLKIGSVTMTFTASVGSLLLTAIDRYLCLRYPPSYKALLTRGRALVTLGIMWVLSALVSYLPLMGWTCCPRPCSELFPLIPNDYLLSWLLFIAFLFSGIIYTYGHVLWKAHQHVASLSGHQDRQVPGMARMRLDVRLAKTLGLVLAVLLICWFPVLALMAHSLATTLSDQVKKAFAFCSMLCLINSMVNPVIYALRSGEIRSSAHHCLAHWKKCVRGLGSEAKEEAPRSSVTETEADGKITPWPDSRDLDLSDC
# In short: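 Human CB2 expressed in CHO cells. Values are the mean ± SEM of at least three determinations, derived by logistic curve fitting.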
# Cytochrome P450 2E1 = Cytochrome P450 2E1 (Homo sapiens, UniProt P05181); experiment: Inhibition of CYP2E1 in human liver microsomes; assay type: ADME, Microsome
# Chain of Cytochrome P450 2E1 (P05181 whole entry): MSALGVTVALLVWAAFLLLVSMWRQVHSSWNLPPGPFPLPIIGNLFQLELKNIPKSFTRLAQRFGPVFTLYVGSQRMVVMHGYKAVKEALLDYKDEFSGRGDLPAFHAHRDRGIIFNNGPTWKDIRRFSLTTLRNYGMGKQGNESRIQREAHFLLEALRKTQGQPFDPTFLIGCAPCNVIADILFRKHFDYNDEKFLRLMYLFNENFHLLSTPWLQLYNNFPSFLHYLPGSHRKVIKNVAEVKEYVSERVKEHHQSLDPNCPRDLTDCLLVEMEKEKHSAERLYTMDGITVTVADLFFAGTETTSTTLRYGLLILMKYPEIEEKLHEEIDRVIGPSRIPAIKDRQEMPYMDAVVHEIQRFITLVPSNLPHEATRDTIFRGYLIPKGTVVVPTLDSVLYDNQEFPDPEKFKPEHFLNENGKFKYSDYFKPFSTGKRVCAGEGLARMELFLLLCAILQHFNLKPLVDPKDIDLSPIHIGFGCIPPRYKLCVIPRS
# Cytochrome P450 3A4 = Cytochrome P450 3A4 (Homo sapiens, UniProt P08684); experiment: Inhibition of CYP3A4 in human liver microsomes; assay type: ADME, Microsome
# Chain of Cytochrome P450 3A4 (P08684 whole entry): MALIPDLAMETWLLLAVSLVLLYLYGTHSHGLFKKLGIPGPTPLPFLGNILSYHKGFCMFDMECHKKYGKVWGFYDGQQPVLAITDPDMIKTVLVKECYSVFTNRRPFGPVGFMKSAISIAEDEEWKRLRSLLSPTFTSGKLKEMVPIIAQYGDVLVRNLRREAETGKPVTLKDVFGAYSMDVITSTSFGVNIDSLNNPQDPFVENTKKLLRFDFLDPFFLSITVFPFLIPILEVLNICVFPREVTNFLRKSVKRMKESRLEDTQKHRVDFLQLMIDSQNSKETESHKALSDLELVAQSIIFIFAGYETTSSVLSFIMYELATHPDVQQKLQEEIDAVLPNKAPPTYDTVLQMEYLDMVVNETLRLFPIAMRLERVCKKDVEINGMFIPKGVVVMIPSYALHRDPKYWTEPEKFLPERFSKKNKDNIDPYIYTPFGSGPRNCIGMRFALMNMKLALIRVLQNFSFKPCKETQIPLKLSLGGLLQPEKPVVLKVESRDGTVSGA
# [3] = Plasma protein binding; assay type: ADME, cell-free; conditions: human, read-out: PPB
# [4] = Partition coefficient, log P of the compound; assay type: physicochemical; conditions: octanol/water
# [5] = Cmax in Wistar rat at 3 mg/kg, po after 1 hr; assay type: ADME, organism-based; design: dose 3 mg/kg, route oral; conditions: in vivo
# In short: (§1)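 Single oral dose of 3 mg/kg in Wistar rats. Plasma and brain concentrations were followed over time after dosing.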
# Brain = experiment: Drug level in brain in Wistar rat after 4 hrs; assay type: ADME, tissue-based; conditions: in vivo; in short: as §1
# Cannabinoid receptor 1 [6] = target: Cannabinoid receptor 1 (Rattus norvegicus, UniProt P20272); experiment: Inhibition of rat CB1 receptor
# Chain of Cannabinoid receptor 1 (Rattus norvegicus, UniProt P20272) (P20272 whole entry): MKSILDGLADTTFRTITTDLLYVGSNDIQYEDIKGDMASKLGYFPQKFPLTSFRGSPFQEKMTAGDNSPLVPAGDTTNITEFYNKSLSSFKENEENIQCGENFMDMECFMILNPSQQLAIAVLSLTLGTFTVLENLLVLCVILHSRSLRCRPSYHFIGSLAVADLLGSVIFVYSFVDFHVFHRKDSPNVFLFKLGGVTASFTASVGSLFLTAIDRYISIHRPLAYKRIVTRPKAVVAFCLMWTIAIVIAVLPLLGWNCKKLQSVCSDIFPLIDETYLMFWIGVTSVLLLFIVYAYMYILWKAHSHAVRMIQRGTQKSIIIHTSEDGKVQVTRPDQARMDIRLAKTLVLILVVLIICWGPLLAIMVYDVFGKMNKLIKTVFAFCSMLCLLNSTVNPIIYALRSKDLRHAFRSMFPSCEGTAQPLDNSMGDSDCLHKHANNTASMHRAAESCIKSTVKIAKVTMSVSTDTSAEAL
# Cannabinoid receptor 2 [7] = target: T1, Cannabinoid receptor 2; experiment: Agonist activity at human CB2 receptor expressed in CHOK1 cells assessed as reversal of forskolin-evoked cAMP accumulation relative to CP-55940; assay type: functional, cell-based; conditions: CHO-K1
# In short: (§2)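 CHO cells expressing human CB2 were stimulated with forskolin, and agonist reversal of cyclic AMP accumulation was measured. Potency is given as mean ± SEM of 3–13 independent measurements. Emax is the maximal reversal, expressed as a percentage of the value obtained with a reference agonist.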
# [8] = Total clearance in Wistar rat at 1 mg/kg, iv; assay type: ADME, organism-based; design: dose 1 mg/kg, route intravenous; conditions: in vivo
# In short: (§3)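 Wistar rats dosed once iv at 1 mg/kg or orally at 3.4 mg/kg. Plasma parameters (half-life, steady-state volume of distribution, total clearance, AUC0-∞, Tmax, Cmax) were derived from the concentration–time profiles. Absolute oral bioavailability was calculated from the po and iv AUC0-∞.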
# Liver microsomes [9] = experiment: Intrinsic clearance in rat liver microsomes; assay type: ADME, Microsome
# Cannabinoid receptor 2 [10] = target: T1, Cannabinoid receptor 2; experiment: Agonist activity at human CB2 receptor expressed in CHOK1 cells assessed as reversal of forskolin-evoked cAMP accumulation; assay type: functional, cell-based, CHO-K1; in short: as §2
# Rattus norvegicus [11] = experiment: Antihyperalgesic activity in rat assessed as reversal of hyperalgesia at 3 mg/kg, po after 1 hr; assay type: functional
# In short: (§4)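 Rat model of neuropathic mechanical hyperalgesia with oral dosing. Read-out was paw withdrawal threshold of the ipsilateral paw, followed from 1 h after dosing, with 12 animals per group, as mean ± SEM. Groups were compared with vehicle by ANOVA and Tukey's HSD.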
# [12] = Half life in Wistar rat at 1 mg/kg, iv; assay type: ADME, organism-based; design: dose 1 mg/kg, route intravenous; conditions: in vivo, read-out: beta t1/2 (converted); in short: as §3
# Rattus norvegicus [13] = species: Rattus norvegicus; experiment: Antihyperalgesic activity in rat assessed as reversal of hyperalgesia; assay type: functional; in short: as §4
# [14] = Volume of distribution at steady state in Wistar rat at 1 mg/kg, iv; assay type: ADME, organism-based; design: dose 1 mg/kg, route intravenous; conditions: in vivo, read-out: Vdss; in short: as §3
# [15] = AUC (0 to infinity) in Wistar rat at 1 mg/kg, iv; assay type: ADME, organism-based; design: time infinity, dose 1 mg/kg, route intravenous; conditions: plasma; in short: as §3
# [16] = Tmax in Wistar rat at 3.4 mg/kg, po; assay type: ADME, organism-based; design: dose 3.4 mg/kg, route oral; conditions: in vivo; in short: as §3
# [17] = Cmax in Wistar rat at 3.4 mg/kg, po; assay type: ADME, organism-based; design: dose 3.4 mg/kg, route oral; conditions: in vivo; in short: as §3
# [18] = AUC (0 to infinity) in Wistar rat at 3.4 mg/kg, po; assay type: ADME, organism-based; design: time infinity, dose 3.4 mg/kg, route oral; conditions: plasma; in short: as §3
# [19] = Bioavailability in Wistar rat at 3.4 mg/kg, po; assay type: ADME, organism-based; conditions: in vivo; in short: as §3
# Liver microsomes [20] = experiment: Intrinsic clearance in human liver microsomes; assay type: ADME, Microsome
# Cytochrome P450 1A2 = target: T2, Cytochrome P450 1A2 (Homo sapiens, UniProt P05177); experiment: Inhibition of CYP1A2 in human liver microsomes; assay type: ADME, Microsome
# T2 sequence (P05177 whole entry): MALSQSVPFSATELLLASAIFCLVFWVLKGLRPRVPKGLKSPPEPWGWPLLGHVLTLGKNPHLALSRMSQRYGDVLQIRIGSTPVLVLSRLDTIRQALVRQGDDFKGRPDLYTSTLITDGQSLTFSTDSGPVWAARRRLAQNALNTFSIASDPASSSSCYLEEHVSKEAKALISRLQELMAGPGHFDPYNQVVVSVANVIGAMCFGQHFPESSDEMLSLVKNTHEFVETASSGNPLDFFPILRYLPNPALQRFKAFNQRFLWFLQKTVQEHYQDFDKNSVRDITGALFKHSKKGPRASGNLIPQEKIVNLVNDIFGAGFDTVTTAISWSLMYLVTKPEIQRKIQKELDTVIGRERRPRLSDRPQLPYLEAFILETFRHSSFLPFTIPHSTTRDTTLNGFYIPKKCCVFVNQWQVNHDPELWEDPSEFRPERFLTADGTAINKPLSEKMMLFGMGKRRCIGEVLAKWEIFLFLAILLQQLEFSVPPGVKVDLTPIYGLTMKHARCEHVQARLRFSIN
# Cytochrome P450 2C8 = target: T3, Cytochrome P450 2C8 (Homo sapiens, UniProt P10632); experiment: Inhibition of CYP2C8 in human liver microsomes; assay type: ADME, Microsome
# T3 sequence (P10632 whole entry): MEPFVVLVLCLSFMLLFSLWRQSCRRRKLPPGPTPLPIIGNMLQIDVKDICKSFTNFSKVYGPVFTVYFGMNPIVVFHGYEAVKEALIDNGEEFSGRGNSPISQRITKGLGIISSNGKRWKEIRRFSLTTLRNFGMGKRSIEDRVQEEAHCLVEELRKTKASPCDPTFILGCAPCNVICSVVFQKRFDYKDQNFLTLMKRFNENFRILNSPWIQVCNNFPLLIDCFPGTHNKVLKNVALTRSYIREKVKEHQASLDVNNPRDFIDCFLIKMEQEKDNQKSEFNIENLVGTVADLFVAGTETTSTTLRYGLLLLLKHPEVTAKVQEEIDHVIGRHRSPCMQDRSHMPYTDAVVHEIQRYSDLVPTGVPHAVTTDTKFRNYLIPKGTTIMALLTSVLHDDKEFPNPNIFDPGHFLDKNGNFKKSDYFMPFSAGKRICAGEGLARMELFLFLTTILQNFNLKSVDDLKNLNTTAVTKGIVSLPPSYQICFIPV
# Cytochrome P450 2C9 = Cytochrome P450 2C9 (Homo sapiens, UniProt P11712); experiment: Inhibition of CYP2C9 in human liver microsomes; assay type: ADME, Microsome
# Chain of Cytochrome P450 2C9 (P11712 whole entry): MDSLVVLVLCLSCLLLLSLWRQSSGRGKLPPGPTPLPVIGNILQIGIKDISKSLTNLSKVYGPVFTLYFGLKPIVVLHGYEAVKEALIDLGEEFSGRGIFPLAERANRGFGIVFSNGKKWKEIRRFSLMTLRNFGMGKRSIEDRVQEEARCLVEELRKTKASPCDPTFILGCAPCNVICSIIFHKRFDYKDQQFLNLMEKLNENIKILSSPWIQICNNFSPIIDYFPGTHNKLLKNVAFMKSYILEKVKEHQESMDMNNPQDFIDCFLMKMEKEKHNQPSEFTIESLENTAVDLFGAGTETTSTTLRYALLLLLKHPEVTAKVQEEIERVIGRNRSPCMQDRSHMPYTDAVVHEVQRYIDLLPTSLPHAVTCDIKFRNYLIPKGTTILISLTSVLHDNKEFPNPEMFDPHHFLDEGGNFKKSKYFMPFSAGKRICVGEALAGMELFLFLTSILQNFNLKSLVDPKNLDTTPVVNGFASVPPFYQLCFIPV
# Cytochrome P450 2C19 = Cytochrome P450 2C19 (Homo sapiens, UniProt P33261); experiment: Inhibition of CYP2C19 in human liver microsomes; assay type: ADME, Microsome
# Chain of Cytochrome P450 2C19 (P33261 whole entry): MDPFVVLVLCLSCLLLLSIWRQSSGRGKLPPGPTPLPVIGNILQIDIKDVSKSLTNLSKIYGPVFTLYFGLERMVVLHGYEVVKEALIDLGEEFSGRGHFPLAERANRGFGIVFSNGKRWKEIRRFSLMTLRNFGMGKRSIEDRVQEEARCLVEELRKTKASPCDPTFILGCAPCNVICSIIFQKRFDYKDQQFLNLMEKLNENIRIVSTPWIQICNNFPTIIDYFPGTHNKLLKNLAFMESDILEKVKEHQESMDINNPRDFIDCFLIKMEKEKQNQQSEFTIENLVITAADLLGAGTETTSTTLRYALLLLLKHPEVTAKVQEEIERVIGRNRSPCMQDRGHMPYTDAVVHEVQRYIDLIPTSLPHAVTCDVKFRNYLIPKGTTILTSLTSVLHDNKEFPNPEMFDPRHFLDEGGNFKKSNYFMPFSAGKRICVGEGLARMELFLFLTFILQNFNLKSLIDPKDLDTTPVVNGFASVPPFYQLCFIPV
# Cytochrome P450 2D6 = Cytochrome P450 2D6 (Homo sapiens, UniProt P10635); experiment: Inhibition of CYP2D6 in human liver microsomes; assay type: ADME, Microsome
# Chain of Cytochrome P450 2D6 (P10635 whole entry): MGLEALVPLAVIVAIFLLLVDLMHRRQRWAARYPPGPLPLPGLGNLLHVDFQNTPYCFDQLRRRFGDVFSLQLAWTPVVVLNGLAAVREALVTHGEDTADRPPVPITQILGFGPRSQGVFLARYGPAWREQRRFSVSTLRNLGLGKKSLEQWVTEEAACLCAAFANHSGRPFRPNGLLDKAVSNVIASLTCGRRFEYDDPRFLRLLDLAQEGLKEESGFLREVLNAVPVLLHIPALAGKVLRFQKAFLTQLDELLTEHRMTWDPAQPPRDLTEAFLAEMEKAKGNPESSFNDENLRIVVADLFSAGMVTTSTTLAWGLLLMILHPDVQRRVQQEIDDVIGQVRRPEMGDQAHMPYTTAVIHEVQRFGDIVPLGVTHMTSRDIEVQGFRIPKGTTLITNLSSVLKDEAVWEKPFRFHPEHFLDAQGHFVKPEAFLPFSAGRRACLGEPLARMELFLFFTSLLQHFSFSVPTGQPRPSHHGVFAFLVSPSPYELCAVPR
compound,measurement,setting,value
O=C(c1cccc2ccccc12)c1ccc(OCCc2ccccc2)c2ccccc12,IC50,Cannabinoid receptor 1 [1],930 nM
same,IC50,Cannabinoid receptor 2 [2],2000 nM
CCCOc1ccc(C(=O)c2cccc3ccccc23)c2ccccc12,IC50,Cannabinoid receptor 1 [1],300 nM
same,IC50,Cannabinoid receptor 2 [2],90 nM
CCCCCOc1ccc(C(=O)c2cccc3ccccc23)c2ccccc12,IC50,Cytochrome P450 2E1,> 200000 nM
same,IC50,Cytochrome P450 3A4,> 200000 nM
same,fraction unbound,[3],< 0.01
same,logP,[4],6.85
same,Cmax,[5],1130 nM
same,Drug uptake,Brain,0.24 µmol/kg
same,IC50,Cannabinoid receptor 1 [6],22 nM
same,Emax,Cannabinoid receptor 2 [7],88.4%
same,clearance,[8],8 mL/min/kg
same,CL,Liver microsomes [9],< 5 µL/min
same,IC50,Cannabinoid receptor 2 [2],98 nM
same,EC50,Cannabinoid receptor 2 [10],27.9 nM
same,Activity,Rattus norvegicus [11],90%
same,half-life,[12],64.6 h
same,D50,Rattus norvegicus [13],0.17 mg/kg
same,Vd,[14],9.6 L/kg
same,AUC(0-inf),[15],5.72 µM·h
same,Tmax,[16],1 h
same,Cmax,[17],1600 nM
same,AUC(0-inf),[18],8.39 µM·h
same,bioavailability,[19],43%
same,CL,Liver microsomes [20],< 5 µL/min
same,IC50,Cytochrome P450 1A2,> 200000 nM
same,IC50,Cytochrome P450 2C8,> 200000 nM
same,IC50,Cytochrome P450 2C9,80800 nM
same,IC50,Cytochrome P450 2C19,> 200000 nM
same,IC50,Cytochrome P450 2D6,> 200000 nM
CCCCOc1ccc(C(=O)c2cccc3ccccc23)c2ccccc12,IC50,Cannabinoid receptor 1 [1],48 nM
same,IC50,Cannabinoid receptor 2 [2],85 nM
CCCCCCOc1ccc(C(=O)c2cccc3ccccc23)c2ccccc12,IC50,Cannabinoid receptor 1 [1],160 nM
same,IC50,Cannabinoid receptor 2 [2],660 nM
Cc1c(C(=O)c2cccc3ccccc23)c2cccc3c2n1[C@H](CN1CCOCC1)CO3 [WIN-552122],Emax,Cannabinoid receptor 2 [7],96.9%
same,D50,Rattus norvegicus [13],0.52 mg/kg
CCCCCNc1ccc(C(=O)c2cccc3ccccc23)c2ccccc12,IC50,Cannabinoid receptor 1 [1],25 nM
same,IC50,Cannabinoid receptor 2 [2],120 nM
CCCCCCC(C)(C)c1ccc([C@@H]2C[C@H](O)CC[C@H]2CCCO)c(O)c1 [CP-55940],Emax,Cannabinoid receptor 2 [7],100%
same,D50,Rattus norvegicus [13],0.08 mg/kg
